According to PMC9523306 (The Journal of Veterinary Medical Science, 2022):

What was measured:
Assay in all cases: Reverse transcription-PCR, right cerebral cortex
Assay type in all cases: in vivo, rat
Details in all cases: retinoic acid + MCAO animals; 5 mg/kg intraperitoneally for four days before MCAO; ratio of PCR product intensity to β-actin intensity; mean ± S.E.M., n=5
[1] = test system: glycerol-3-phosphate dehydrogenase mRNA
Summary of the method: (§1)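 Male Sprague-Dawley rats (200–220 g). Test compound was given in PEG/0.9% NaCl/ethanol (70/20/10 by volume), and vehicle was solvent alone. The right MCA origin was occluded by intraluminal 4–0 nylon suture for 24 hr; shams had surgery without the suture. Total RNA from the right cortex (Trizol) was used, with 500 ng reverse-transcribed. PCR ran 28–30 cycles (94°C 30 sec, 54–56°C 30 sec, 72°C 1 min), then 1% agarose, UV, densitometry. Two-way ANOVA, Scheffe post-hoc.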

[2] = test system: Adenosylhomocysteinase mRNA
Summary of the method: as §1

Apolipoprotein A1 mRNA = test system: Apolipoprotein A1 mRNA
Summary of the method: as §1

[3] = test system: Rab GDP dissociation inhibitor β mRNA
Summary of the method: as §1

[4] = test system: Isocitrate dehydrogenase [NAD^+] subunit α mRNA
Summary of the method: as §1

[5] = test system: heat shock protein 60 mRNA
Summary of the method: as §1

CC1=C(/C=C/C(C)=C/C=C/C(C)=C/C(=O)O)C(C)(C)CCC1 [retinoic acid, Retinoic acid]
Expression levels of glycerol-3-phosphate dehydrogenase mRNA [1]: 0.91 ± 0.02
Adenosylhomocysteinase mRNA levels [2]: 1.28 ± 0.06
Apolipoprotein A1 mRNA levels (Apolipoprotein A1 mRNA): 1.13 ± 0.02
Rab GDP dissociation inhibitor β mRNA levels [3]: 1.02 ± 0.02
Isocitrate dehydrogenase [NAD^+] subunit α mRNA levels [4]: 1.36 ± 0.05
Expression levels of heat shock protein 60 mRNA [5]: 0.95 ± 0.05
